Test results taken from ChEMBL document CHEMBL5705888, “Substrate specificity and inhibitors of LRRK2, a protein kinase mutated in Parkinson's disease” (Biochem J, 2009).
The source made the active and inactive calls. The rule behind the calls is not given here.

What was measured:
[1] = biological target: Leucine-rich repeat serine/threonine-protein kinase 2 (Homo sapiens, UniProt Q5S007, G2019S); test: Inhibition of GST-tagged LRRK2 G2019S mutant (1326 to 2527 residues) (unknown origin) using peptide as substrate incubated for 15 mins in presence of ATP by immunoblotting analysis
Sequence of Leucine-rich repeat serine/threonine-protein kinase 2 (Homo sapiens, UniProt Q5S007, G2019S) (Q5S007 whole entry G2019S, the tested form may be a part): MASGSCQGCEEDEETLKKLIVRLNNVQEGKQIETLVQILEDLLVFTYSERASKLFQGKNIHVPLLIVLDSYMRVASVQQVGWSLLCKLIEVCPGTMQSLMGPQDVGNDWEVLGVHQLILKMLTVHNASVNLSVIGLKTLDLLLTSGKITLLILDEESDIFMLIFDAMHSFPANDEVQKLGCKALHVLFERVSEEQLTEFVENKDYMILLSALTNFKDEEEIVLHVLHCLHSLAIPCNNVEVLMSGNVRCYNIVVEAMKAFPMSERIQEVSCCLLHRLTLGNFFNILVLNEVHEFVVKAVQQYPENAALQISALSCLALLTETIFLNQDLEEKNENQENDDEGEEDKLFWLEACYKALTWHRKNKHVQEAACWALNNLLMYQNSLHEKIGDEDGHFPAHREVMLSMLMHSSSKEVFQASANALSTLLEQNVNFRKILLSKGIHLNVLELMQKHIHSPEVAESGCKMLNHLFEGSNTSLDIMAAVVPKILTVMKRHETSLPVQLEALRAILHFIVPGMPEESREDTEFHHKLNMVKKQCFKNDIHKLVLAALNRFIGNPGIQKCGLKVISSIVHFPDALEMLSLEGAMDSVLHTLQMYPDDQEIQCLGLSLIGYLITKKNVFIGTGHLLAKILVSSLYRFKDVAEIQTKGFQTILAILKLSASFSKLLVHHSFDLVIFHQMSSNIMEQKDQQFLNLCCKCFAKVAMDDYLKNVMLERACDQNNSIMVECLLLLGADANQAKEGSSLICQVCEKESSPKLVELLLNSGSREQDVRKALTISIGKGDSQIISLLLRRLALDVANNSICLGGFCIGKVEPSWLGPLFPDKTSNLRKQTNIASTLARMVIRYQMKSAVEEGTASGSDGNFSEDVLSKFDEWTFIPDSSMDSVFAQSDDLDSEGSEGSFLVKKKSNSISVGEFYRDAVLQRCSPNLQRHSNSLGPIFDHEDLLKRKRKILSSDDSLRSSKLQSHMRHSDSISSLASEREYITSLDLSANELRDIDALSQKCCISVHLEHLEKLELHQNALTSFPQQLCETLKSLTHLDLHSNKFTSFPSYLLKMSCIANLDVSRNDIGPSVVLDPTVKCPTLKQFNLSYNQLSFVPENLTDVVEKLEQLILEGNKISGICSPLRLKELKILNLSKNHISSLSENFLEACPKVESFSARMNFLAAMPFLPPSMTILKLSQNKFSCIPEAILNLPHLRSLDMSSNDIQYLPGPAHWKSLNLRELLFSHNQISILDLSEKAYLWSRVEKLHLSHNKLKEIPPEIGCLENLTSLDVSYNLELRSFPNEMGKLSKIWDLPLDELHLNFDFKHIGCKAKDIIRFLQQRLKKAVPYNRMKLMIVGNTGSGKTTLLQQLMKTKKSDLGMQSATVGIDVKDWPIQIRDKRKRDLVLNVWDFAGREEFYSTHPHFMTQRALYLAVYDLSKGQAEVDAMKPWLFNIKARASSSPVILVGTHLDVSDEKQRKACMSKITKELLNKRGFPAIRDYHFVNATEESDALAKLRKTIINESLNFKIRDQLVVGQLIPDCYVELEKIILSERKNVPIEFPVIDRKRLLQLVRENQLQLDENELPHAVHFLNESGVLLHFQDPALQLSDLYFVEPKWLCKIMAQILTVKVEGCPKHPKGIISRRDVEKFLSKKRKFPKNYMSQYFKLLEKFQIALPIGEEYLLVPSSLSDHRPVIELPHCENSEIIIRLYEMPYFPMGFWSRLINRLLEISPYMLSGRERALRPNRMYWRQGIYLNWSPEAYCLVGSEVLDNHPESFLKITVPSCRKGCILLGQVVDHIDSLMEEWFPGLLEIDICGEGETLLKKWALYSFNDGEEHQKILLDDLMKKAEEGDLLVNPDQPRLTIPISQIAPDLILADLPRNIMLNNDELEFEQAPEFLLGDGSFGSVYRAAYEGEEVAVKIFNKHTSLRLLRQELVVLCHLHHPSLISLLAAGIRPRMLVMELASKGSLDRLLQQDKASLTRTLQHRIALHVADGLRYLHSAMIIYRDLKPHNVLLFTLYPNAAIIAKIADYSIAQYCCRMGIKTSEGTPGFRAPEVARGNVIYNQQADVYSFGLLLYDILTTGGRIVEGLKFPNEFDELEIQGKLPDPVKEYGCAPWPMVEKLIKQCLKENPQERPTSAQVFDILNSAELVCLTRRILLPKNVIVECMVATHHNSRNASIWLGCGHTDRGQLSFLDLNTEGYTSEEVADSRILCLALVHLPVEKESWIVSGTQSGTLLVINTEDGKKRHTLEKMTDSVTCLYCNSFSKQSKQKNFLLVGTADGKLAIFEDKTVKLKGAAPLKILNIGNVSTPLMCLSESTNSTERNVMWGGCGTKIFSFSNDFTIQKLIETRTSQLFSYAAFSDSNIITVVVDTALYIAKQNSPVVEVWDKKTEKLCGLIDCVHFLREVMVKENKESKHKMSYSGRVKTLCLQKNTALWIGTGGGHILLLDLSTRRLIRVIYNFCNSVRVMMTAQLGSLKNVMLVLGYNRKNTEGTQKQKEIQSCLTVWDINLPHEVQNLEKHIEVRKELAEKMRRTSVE

[2] = biological target: Leucine-rich repeat serine/threonine-protein kinase 2 (Homo sapiens, UniProt Q5S007); test: Inhibition of LRRK2 in human Flp-In-T-REx-293 cells assessed as inhibition of ERM phosphorylation at 10 uM incubated for 1 hr in presence of LRRKtide by immunoblot analysis; assay type: cell-based
Sequence of Leucine-rich repeat serine/threonine-protein kinase 2 (Homo sapiens, UniProt Q5S007) (Q5S007 whole entry): as the sequence (Q5S007 whole entry G2019S, the tested form may be a part) above, with S2019G counted along it
Procedure, shortened: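 Flp-in T-REx cells carrying GFP-tagged G14V-Rho were left uninduced or induced with 1 μg/ml doxycycline. At 7 h, compound at 10 μM was added for 1 h. Cells were lysed in SDS lysis buffer, run on 4–12% gels and immunoblotted with pan-phospho-ERM antibody (1 μg/ml in milk/TBST containing 10 μg/ml LRRKtide).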

[3] = biological target: T1, Interleukin-1 receptor-associated kinase 4 (Homo sapiens) (UniProt Q9NWZ3); test: Activity of IRAK4 (unknown origin) at 1 uM incubated for 30 mins in presence of [gamma-33P]ATP by multidrop micro reagent based assay relative to control
T1 sequence (whole entry): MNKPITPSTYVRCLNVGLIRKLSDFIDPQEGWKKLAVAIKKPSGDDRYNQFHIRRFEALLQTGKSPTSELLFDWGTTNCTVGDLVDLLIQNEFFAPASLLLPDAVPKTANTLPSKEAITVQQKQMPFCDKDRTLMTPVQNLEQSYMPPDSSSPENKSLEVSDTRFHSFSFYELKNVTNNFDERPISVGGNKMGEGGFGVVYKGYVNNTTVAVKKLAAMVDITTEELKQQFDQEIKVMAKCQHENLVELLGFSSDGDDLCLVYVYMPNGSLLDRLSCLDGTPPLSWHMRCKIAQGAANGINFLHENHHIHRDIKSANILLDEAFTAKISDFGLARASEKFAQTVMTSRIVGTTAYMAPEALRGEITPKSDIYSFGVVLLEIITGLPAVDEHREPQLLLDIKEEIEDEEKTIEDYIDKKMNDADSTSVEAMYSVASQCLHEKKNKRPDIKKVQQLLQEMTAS

[4] = biological target: Ribosomal protein S6 kinase alpha-3 (Homo sapiens) (UniProt P51812); test: Inhibition of RSK2 (unknown origin) at 1 uM incubated for 30 mins in presence of [gamma-33P]ATP by multidrop micro reagent based assay relative to control; values are per cent of control
Sequence of Ribosomal protein S6 kinase alpha-3 (Homo sapiens) (P51812 whole entry): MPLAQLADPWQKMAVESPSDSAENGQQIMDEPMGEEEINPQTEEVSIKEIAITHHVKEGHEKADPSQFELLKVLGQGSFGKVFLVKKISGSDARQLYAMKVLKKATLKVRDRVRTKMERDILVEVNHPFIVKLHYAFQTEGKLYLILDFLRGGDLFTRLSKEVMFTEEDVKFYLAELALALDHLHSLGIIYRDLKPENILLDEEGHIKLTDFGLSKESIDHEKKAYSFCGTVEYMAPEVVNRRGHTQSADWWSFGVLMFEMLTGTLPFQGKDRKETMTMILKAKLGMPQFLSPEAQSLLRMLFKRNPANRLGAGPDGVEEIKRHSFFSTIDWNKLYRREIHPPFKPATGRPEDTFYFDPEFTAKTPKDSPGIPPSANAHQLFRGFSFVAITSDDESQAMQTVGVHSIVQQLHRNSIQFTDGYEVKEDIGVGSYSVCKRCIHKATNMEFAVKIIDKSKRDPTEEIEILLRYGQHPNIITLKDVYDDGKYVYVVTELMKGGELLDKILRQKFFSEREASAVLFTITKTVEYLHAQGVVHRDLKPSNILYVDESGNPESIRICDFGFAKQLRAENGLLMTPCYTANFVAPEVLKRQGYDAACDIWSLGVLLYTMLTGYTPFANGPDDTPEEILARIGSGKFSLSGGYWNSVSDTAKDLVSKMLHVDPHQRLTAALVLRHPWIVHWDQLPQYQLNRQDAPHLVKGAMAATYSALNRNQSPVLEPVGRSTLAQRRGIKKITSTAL

[5] = biological target: T2, Serine/threonine-protein kinase 3 (Homo sapiens) (UniProt Q13188); test: Inhibition of MST2 (unknown origin) at 1 uM incubated for 30 mins in presence of [gamma-33P]ATP by multidrop micro reagent based assay relative to control; values are per cent of control
T2 sequence (whole entry): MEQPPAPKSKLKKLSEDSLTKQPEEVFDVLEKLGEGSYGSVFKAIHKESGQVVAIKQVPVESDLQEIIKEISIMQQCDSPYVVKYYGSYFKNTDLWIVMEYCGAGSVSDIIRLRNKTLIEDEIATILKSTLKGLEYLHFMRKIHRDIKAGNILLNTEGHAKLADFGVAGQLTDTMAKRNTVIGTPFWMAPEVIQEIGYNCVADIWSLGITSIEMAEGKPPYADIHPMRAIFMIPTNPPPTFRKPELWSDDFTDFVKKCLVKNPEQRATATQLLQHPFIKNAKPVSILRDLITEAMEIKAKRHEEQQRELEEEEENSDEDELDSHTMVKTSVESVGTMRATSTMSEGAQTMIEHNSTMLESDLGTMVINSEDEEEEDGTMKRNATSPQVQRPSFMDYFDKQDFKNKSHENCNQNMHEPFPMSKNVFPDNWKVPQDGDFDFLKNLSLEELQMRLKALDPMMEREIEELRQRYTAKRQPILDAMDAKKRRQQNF

[6] = biological target: Glycogen synthase kinase-3 beta (Homo sapiens) (UniProt P49841); test: Inhibition of GSK3beta (unknown origin) at 1 uM incubated for 30 mins in presence of [gamma-33P]ATP by multidrop micro reagent based assay relative to control; values are per cent of control
Sequence of Glycogen synthase kinase-3 beta (Homo sapiens) (P49841 whole entry, looked up): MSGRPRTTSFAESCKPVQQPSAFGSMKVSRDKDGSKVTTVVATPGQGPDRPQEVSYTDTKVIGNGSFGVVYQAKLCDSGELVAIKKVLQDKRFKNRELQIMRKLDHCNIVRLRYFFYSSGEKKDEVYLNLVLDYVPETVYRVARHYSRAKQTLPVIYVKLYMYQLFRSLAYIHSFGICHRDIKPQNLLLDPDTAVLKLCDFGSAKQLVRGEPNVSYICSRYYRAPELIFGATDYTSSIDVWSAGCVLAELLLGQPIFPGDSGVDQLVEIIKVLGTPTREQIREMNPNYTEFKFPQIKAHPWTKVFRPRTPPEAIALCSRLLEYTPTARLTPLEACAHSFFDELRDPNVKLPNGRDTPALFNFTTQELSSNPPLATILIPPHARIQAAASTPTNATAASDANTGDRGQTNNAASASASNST

[7] = biological target: T3, Mitogen-activated protein kinase 12 (Homo sapiens) (UniProt P53778); test: Inhibition of p38gamma MAPK (unknown origin) at 1 uM incubated for 30 mins in presence of [gamma-33P]ATP by multidrop micro reagent based assay relative to control; values are per cent of control
T3 sequence (whole entry): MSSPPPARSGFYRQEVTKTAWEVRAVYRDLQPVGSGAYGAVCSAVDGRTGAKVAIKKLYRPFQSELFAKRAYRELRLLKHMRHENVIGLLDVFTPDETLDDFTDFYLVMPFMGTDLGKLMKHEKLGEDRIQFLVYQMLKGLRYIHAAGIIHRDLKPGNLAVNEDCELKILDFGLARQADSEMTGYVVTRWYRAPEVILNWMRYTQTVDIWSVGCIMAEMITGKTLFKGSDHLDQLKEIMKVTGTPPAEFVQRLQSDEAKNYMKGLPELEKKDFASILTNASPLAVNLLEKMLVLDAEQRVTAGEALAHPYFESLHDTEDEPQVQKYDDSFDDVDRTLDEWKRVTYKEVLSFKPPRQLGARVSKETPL

[8] = test system: Leucine-rich repeat serine/threonine-protein kinase 2 (Homo sapiens), Q5S007 [G2019S]; test: Inhibition of LRRK2 G2019S mutant (unknown origin) at 1 uM incubated for 30 mins in presence of [gamma-33P]ATP by multidrop micro reagent based assay relative to control; values are per cent of control
Sequence of Leucine-rich repeat serine/threonine-protein kinase 2 (Homo sapiens), Q5S007 [G2019S] (Q5S007 whole entry G2019S): as the sequence (Q5S007 whole entry G2019S, the tested form may be a part) above

[9] = biological target: Serine/threonine-protein kinase Chk2 (Homo sapiens) (UniProt O96017); test: Inhibition of CHK2 (unknown origin) at 1 uM incubated for 30 mins in presence of [gamma-33P]ATP by multidrop micro reagent based assay relative to control; values are per cent of control
Sequence of Serine/threonine-protein kinase Chk2 (Homo sapiens) (O96017 whole entry): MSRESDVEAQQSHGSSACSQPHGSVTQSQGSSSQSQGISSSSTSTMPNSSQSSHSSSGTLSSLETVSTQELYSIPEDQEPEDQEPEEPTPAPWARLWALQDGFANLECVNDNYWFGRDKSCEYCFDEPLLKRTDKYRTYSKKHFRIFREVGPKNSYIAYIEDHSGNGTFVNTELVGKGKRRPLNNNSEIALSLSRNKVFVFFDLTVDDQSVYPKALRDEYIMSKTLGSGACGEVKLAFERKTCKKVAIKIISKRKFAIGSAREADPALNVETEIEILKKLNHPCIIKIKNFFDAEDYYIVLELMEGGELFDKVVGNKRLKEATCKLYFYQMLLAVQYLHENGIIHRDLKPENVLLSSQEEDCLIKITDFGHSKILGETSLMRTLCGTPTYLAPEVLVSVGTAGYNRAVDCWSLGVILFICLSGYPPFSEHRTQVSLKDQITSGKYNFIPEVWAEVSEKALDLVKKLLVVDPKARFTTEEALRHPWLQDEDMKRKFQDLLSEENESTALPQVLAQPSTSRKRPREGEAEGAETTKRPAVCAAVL

| SMILES | IC50 [1] [nM] | inhibition [2] | residual activity [3] [%] | residual activity [4] [%] | residual activity [5] [%] | residual activity [6] [%] | residual activity [7] [%] | residual activity [8] [%] | residual activity [9] [%] |
| --- | --- | --- | --- | --- | --- | --- | --- | --- | --- |
| CCn1c(-c2nonc2N)nc2cnc(Oc3cccc(NC(=O)c4ccc(OCCN5CCOCC5)cc4)c3)cc21 [GSK-269962A] | 2300 | inactive | 78 | 24 | 98 | 12 | 72 | 66 | – |
| Cc1cncc2cccc(S(=O)(=O)N3CCCNC[C@@H]3C)c12 | 150 | inactive | 102 | 76 | 41 | 72 | 101 | 13 | 44 |
| O=S(=O)(c1cccc2cnccc12)N1CCCNCC1 [FASUDIL] | > 30000 | – | – | – | – | – | – | – | – |
| C[C@@H](N)[C@H]1CC[C@H](C(=O)Nc2ccncc2)CC1 | – | inactive | – | – | – | – | – | – | – |
| CC1=C(C(=O)Nc2cc3cn[nH]c3cc2F)C(c2ccc(C(F)(F)F)cc2)CC(=O)N1 (stereo unspecified) | > 100000 | inactive | 94 | 48 | 108 | 93 | 112 | 97 | 102 |
| CCN(CC)CCNC(=O)c1c(C)[nH]c(/C=C2\C(=O)Nc3ccc(F)cc32)c1C | – | inactive | – | 41 | – | – | – | – | 5 |
